Bioassay records from PubChem BioAssay.
CSC inhib = blocks cancer stem cells. cancer stem cell-like cells viability, luminescence. inhibition, % at 7.5 µM. actives 1.1% (n = 300,000). AID 2717; in the data active means inhibition above about 75%; tested in HMLE shEcad cells
L major viab = reduces viability of Leishmania major promastigotes | actives 9% (n = 200,000) | resazurin fluorescence viability | inhibition, % at 10 µM; in the data active means inhibition above about 50%;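 further: promastigotes grown with compound for 44 hours at 28 °C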
Beta cell apopt = blocks beta cell apoptosis; INS-1E cytokine-induced death, ATP luminescence, 48 h; percent of positive-control rescue, neutral wells zero; protection from apoptosis, % (concentration not given with the values); AID 435005; actives 0.8% (n = 300,000);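 active means Every replicate reaches about 75%, or at least half do and their mean reaches it too, limit read from the data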;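 further: 0% = cytokine-treated negative control wells and 100% = positive control rescue; higher means more ATP so stronger rescue from cytokine killing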
Mdm2 MdmX PPI = disrupts the human Mdm2-MdmX interaction. AID 485346. O15151+Q00987. inhibition, % at 8 µM. SaOS-2 split-luciferase Mdm2/MdmX complementation, luminescence. actives 3% (n = 330,000);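 active means inhibition of at least 50% at 8 µM in the primary screen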
Target sequence (O15151 whole entry, looked up): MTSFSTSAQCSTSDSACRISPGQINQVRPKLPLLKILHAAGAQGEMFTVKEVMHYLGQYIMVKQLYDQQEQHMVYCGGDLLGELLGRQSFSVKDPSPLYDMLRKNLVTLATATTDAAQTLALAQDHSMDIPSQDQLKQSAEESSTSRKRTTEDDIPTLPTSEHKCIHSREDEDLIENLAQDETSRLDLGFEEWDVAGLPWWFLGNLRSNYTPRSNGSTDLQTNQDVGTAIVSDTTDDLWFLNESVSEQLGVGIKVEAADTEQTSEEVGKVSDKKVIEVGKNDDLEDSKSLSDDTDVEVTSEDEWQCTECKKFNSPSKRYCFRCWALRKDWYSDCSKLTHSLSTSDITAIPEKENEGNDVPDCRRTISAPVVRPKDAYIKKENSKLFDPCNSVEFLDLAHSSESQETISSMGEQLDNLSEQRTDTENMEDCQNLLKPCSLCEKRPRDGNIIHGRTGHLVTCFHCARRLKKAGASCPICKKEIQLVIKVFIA
Target sequence (Q00987 whole entry, looked up): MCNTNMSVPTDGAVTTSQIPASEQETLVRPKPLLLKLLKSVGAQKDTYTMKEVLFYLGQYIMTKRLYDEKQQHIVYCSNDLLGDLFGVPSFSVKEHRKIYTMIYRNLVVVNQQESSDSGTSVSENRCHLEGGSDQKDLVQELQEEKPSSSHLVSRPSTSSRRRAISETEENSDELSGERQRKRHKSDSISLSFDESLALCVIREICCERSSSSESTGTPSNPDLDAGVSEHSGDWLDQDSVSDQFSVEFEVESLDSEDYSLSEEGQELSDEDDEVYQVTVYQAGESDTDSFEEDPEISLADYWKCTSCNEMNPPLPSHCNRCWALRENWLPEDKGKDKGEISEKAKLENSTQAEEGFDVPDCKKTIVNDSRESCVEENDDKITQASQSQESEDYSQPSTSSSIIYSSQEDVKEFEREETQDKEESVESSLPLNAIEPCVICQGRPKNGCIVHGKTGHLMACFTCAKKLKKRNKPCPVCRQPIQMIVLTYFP
T cruzi repl = T. cruzi replication inhibition | AID 1885 | inhibition, % (no concentration beside the values) | actives 1.4% (n = 300,000) | T. cruzi beta-gal in NIH3T3, luminescence, 90 h;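 active means mean inhibition across valid replicates above about 55%, limit read from the data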;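 further: signal also drops with host cell toxicity which is not excluded here; 0% = plate median of DMSO wells and 100% = zero luminescence signal; higher percent means less beta-gal luminescence so fewer parasites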
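Assay system: NIH/3T3 host cells with β-galactosidase reporter T. cruzi; input: 5,000 host fibroblasts per well; compound: single 50 nL compound addition per well in DMSO; timing: ≥90 h infection period, 3 h prior cell attachment; measured by: GalScreen β-gal luminescence, detergent lysis, 60 min; evaluation: percent inhibition of parasite-derived β-gal signal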
SKKanGAS inh = SKKanGAS growth inhibition. actives 1.3% (n = 300,000). S. pyogenes SKKanGAS, kanamycin growth, BacTiter-Glo, 6 h. inhibition, % at 7.5 µM. AID 1662;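 active means mean replicate score, as percent of positive control median, at least 50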;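 further: strain carries kanamycin resistance gene driven by streptokinase promoter and grows in 40 µg/ml kanamycin; loss of luminescence reflects streptokinase promoter inhibition or plain growth inhibition; 0% = median of DMSO wells and 100% = positive control at its reference dose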
Active calls of the source: *; ? = inconclusive; · = no result shown. Rows were chosen to be rich in hits. Some 9.4% of all compounds tested hit in one or more screens of this group.

SMILES	CSC inhib	L major viab	Beta cell apopt	Mdm2 MdmX PPI	T cruzi repl	SKKanGAS inh
CN(Cc1ccc(O)cc1)C1CCCCC1	4	93*	-4	-6	4	-1
O=C(CSc1ccc(-c2ccc(F)cc2)nn1)N1CCOCC1	1	-2	-3	-4	-4	0
O=C(O)c1ccc2c(c1)-c1cc(C(=O)O)ccc1S2(=O)=O	-8	·	-3	4	-5	-1
CCOc1cc(C(=O)N/N=C/C(Br)=C/c2ccccc2)cc(OCC)c1OCC	67	58*	30	48	9	4
CCCN(c1ccc(C(=O)OC)cc1)S(=O)(=O)c1ccccc1	-23	5	-8	13	-12	-3
O=C1CN(C(=O)COc2ccc(Cl)c(Cl)c2)c2ccccc2N1	·	·	·	14	·	·
Cn1nc(-c2ccc(N3CCOCC3)c(NC(=O)COc3ccccc3)c2)c2ccccc2c1=O	·	25	·	·	·	·
CC(C)c1ccccc1-n1c(SCC(=O)c2ccc3c(c2)NC(=O)CO3)nc2ccccc2c1=O	-3	67*	18	41	?	22
CC(C)(CNC(=O)c1cc2c(s1)CCCC2)N1CCOCC1	-5	·	·	-13	1	4
COc1ccccc1-n1cnnc1SCC(=O)NCC1CCCO1 (stereo unspecified)	-1	0	-1	13	-8	-6
Nc1nc(=S)c2ncn([C@@H]3O[C@H](CO)[C@@H](O)[C@H]3O)c2[nH]1	98*	·	12	27	·	·
Cn1ccc2c([N+](=O)[O-])cccc2c1=O	-2	5	-9	4	1	-3
COc1ccc(S(=O)(=O)N2CCOCC2)cc1NC(=O)CSc1cccc[n+]1[O-]	-1	·	-6	1	-12	-5
COc1ccc(/C=C2\CCCC3C2=NN(C(=O)CSc2ncn[nH]2)C3c2ccc(OC)cc2)cc1 (stereo unspecified)	36	91*	-17	37	24	29
CCN(CC)c1nc2cc(C)ccc2cc1/C=C(\C#N)C(N)=O	-5	17	-4	22	5	-9
Cc1ccc2cc3c(N)c4c(C)ccc(C)c4nc3nc2c1	·	100*	·	·	33	1
C=CCNC(=O)/C(C#N)=C/c1ccc(OS(=O)(=O)c2ccc(C)cc2)c(OC)c1	37	92*	-3	·	7	-1
Cc1cc(C(=O)C(=O)O)c(C)n1-c1ccc(Cl)cc1	·	0	1	13	8	-3
Cc1c(/C(O)=C2\C(=O)C(=O)N(CCN(C)C)C2c2ccccc2)cnn1-c1ccccc1 (stereo unspecified)	-14	·	6	36	3	1
COc1ccc(/C=C2\SC(=O)N(CC(=O)NCCCn3ccnc3)C2=O)cc1	16	·	-1	20	-7	11
COc1cc(NC(=S)Nc2cccc(Cl)c2Cl)c(OC)cc1Cl	9	59*	-4	-3	28	-5
CCN(Cc1ccccc1)C(c1ccc(C(F)(F)F)cc1)c1nnnn1C(C)(C)C (stereo unspecified)	24	28	106*	16	48	12
COc1ccc([N+](=O)[O-])cc1/C=N/NC(=O)CNC(=O)c1cccc(F)c1	-11	98*	-8	-12	-13	-6
COc1ccc(-n2cc(CNC3CCC(O)CC3)c(-c3cccc(F)c3)n2)cc1 (stereo unspecified)	-7	84*	2	20	1	0
O=[N+]([O-])c1cc(S(=O)(=O)Nc2ccccc2)ccc1N1CCN(c2ccc(O)cc2)CC1	77*	79*	5	-22	2	11
SMILES	CSC inhib	L major viab	Beta cell apopt	Mdm2 MdmX PPI	T cruzi repl	SKKanGAS inh
C=C(C)C(=O)N1CC2(CC(c3cccc(NC(=O)COc4ccc(Cl)cc4)c3)=NO2)C[C@@H]1C(N)=O (stereo partly specified)	-14	·	104*	0	-6	0
COc1cc(/C=C2/SC(=O)N(Cc3ccccc3)C2=O)ccc1OCc1ccncc1	67	92*	7	12	36	34
O=C(Nc1ccc(S(=O)(=O)Nc2ccnn2-c2ccccc2)cc1)C(F)(F)F	-9	·	-2	9	-7	3
Cc1ccc2c(N)c(C)ccc2c1	41	-6	0	-7	13	1
O=C(CSc1ncccc1C(=O)O)Nc1ccc2c(c1)OCCO2	·	·	-1	2	-6	4
CCN1CCN(C(=O)c2cc3cc(F)ccc3[nH]2)CC1	-5	·	-8	-27	26	-4
COc1ccc2c(CC(=O)OCC(=O)Nc3cccc(C)c3)coc2c1	·	·	·	1	·	·
COc1ccc(C(=O)N2CCC2)cc1S(=O)(=O)NCc1ccc(Cl)cc1	-15	·	-9	-6	·	·
COc1ccc2c(C)cc(SCC(=O)Nc3ccc(Cl)cn3)nc2c1	13	59*	1	·	-30	-7
Cc1onc(-c2ccc3c(c2)OCO3)c1-c1ccc2[nH]ccc2c1	54	·	8	49	13	11
Nc1cc(C(=O)O)ccc1Sc1ccccc1C(=O)O	0	-7	-8	-15	-4	-2
CNc1nc(SCc2ccc(C)cc2)nc2c1CCCC2	12	100*	-1	10	25	3
